Each structure is given as a SMILES string. Active and inactive are the calls of the source. No cut-off for these calls is given here. Where only a bound is given, the exact number is not on record here.

In test [1] the target is T1, Tubulin (Sus scrofa, UniProt P02554+P02550). As to the kind of experiment: Inhibition of pig brain tubulin polymerization after 30 mins by turbidimetry analysis.
Another test concerns K562. Put plainly: Antiproliferative activity against human K562 cells after 48 hrs by hemocytometer. The format is functional, cell-based. As to conditions: K562, 48 h. Summed up:
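K562 human erythroid leukemia cells were treated with drug for 48 h, and the cells were then counted directly with a hemocytometer. IC50 is the concentration giving 50% inhibition of cell growth. Values are means of at least three independent determinations.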

Test [2] in a line: Cytotoxicity against human KB/HeLa cells after 48 hrs by XTT assay. The format is functional, cell-based. Summed up: (§1)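 Cells were exposed to test compound for 48 h and growth was read by XTT proliferation assay. Experiments were run in at least two replicates (n = 2). IC50 was calculated from dose–response curves by nonlinear regression.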
Test [3] in a line: Cytotoxicity against ponasterone A-induced human RKOp27 cells with ectopic inducible expression of CDK inhibitor-kip1 after 48 hrs by XTT assay. In kind it is functional, cell-based. The note with it: RKOp27, 48 h. An outline of the steps:
as §1

The nature of test [4]: Cytotoxicity against non induced human RKOp27 cells after 48 hrs by XTT assay. The format is functional, cell-based. The note with it: RKOp27, 48 h. Summed up: as §1
Test [5] is described as follows: Cell cycle arrest in human KB/HeLa cells assessed as accumulation of cells at G2/M phase after 24 hrs by flow cytometry. The format is functional, cell-based. An outline of the steps: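 Sub-confluent KB/HeLa cells were exposed to a range of compound concentrations for 24 h. The cells were then permeabilized and stained with propidium iodide, and DNA content was measured by flow cytometry. The percentage of cells in G2/M was plotted against concentration, and EC50 is the concentration giving 50% of cells arrested in G2/M. At least two replicates were run, with nonlinear regression fitting.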

For test [6], the system named is L1210. As to the kind of experiment: Antiproliferative activity against mouse VCR-resistant L1210 cells after 48 hrs by XTT assay. In kind it is functional, cell-based. The note with it: L1210, 48 h. Summed up:
as §1

Test [7] relates to P388. As to the kind of experiment: Antiproliferative activity against ADR-resistant mouse P388 cells after 48 hrs by XTT assay. The note with it: P388, 48 h. In kind it is functional, cell-based. An outline of the steps:
as §1

Test [8] in a line: Antiproliferative activity against rat multiple drug-resistant LT12 cells after 48 hrs by XTT assay. In kind it is functional, cell-based. As to conditions: LT12, 48 h. Summed up:
as §1

The next test concerns SF-268. As to the kind of experiment: Cytotoxicity against human SF268 cells after 48 hrs by XTT assay. The note with it: SF-268, 48 h. The format is functional, cell-based. An outline of the steps: as §1
Test [9] can be described thus: Antiproliferative activity against rat LT12 cells after 48 hrs by XTT assay. The note with it: LT12, 48 h. The format is functional, cell-based.
The test system of test [10] is P388. Put plainly: Antiproliferative activity against mouse P388 cells after 48 hrs by XTT proliferation assay. The format is functional, cell-based. As to conditions: P388, 48 h. Summed up: as §1
Another test relates to SK-OV-3. Put plainly: Cytotoxicity against human SKOV3 cells after 48 hrs by XTT assay. In kind it is functional, cell-based. As to conditions: SK-OV-3, 48 h. An outline of the steps: as §1
In the next test the target is Tubulin (Sus scrofa) (UniProt P02554+P02550). Put plainly: Displacement of [3H]paclitaxel from biotinylated pig brain tubulin after 2 hrs by competitive scintillation proximity assay.
For test [11], the target named is T1, Tubulin. As to the kind of experiment: Displacement of [3H]colchicine from biotinylated pig brain tubulin after 2 hrs by competitive scintillation proximity assay.
A further test concerns NCI-H460. Put plainly: Cytotoxicity against human NCI-H460 cells after 48 hrs by XTT assay. The note with it: NCI-H460, 48 h. The format is functional, cell-based. An outline of the steps:
as §1

In test [12] the test system is L1210. Put plainly: Antiproliferative activity against mouse L1210 cells after 48 hrs by XTT assay. In kind it is functional, cell-based. As to conditions: L1210, 48 h. An outline of the steps: as §1

For `COc1cc(NN=C2c3ccccc3C(=O)c3ccccc32)cc(OC)c1OC`, the IC50 was above 10 µM on Tubulin [1] and 2.74 µM in the test on K562.
Consider `COc1ccc(N=C2c3ccccc3C(=O)c3ccccc32)c(OC)c1`, for which the results for the IC50 at Tubulin [1] and in the test on K562 were 1.6 µM and 3.4 µM, respectively.
Take `COc1ccc(OC)c(N=C2c3ccccc3C(=O)c3ccccc32)c1`: 0.87 µM corresponded to half-maximal inhibition in the test on K562 (IC50).
As for `COc1ccc(OC)c(NN=C2c3ccccc3C(=O)c3ccccc32)c1`, the half-inhibitory concentration (IC50) is above 10 µM at Tubulin [1] and above 80 µM in the test with K562.
For the molecule `O=C1c2ccccc2C(=Nc2ccccc2)c2ccccc21`, the half-inhibitory concentration (IC50) against Tubulin [1] worked out at 1.45 µM; in the test with K562, 6.8 µM.
As for `COc1ccc(N=C2c3ccccc3C(=O)c3ccccc32)cc1`, the figures for the IC50 against Tubulin [1] and in the test with K562 were 1.9 µM and 0.68 µM, respectively.
In the case of `COc1cc2c(c(OC)c1OC)-c1ccc(OC)c(=O)cc1[C@@H](NC(C)=O)CC2` [COLCHICINE], the IC50 in test [2] is 0.03 µM; in [3], above 10 µM; in [4] it was 0.02 µM. Moreover, the EC50 in test [5] was 0.014 µM.
For `CC(=O)O[C@H]1C(=O)[C@@]2(C)[C@H]([C@H](OC(=O)c3ccccc3)[C@]3(O)C[C@H](OC(=O)[C@H](O)[C@@H](NC(=O)c4ccccc4)c4ccccc4)C(C)=C1C3(C)C)[C@]1(OC(C)=O)CO[C@@H]1C[C@@H]2O` [PACLITAXEL], the IC50 was 0.01 µM in test [2]; above 3 µM in test [3]; 0.01 µM in [4]; above 5 µM with L1210 [6]; above 5 µM in the test on P388 [7]; 0.4 µM in [8]. For the same molecule, the EC50 in test [5] was 0.049 µM.
Take `COc1ccc(N=C2c3ccccc3C(=O)c3ccccc32)cc1OC`: the IC50 at Tubulin [1] came out at 3.6 µM; in the test on K562 it was 9.3 µM.
Turning to `COc1cc(N=C2c3ccccc3C(=O)c3ccccc32)cc(OC)c1OC`, the IC50 against Tubulin [1] is above 10 µM; with K562, above 30 µM.
On to `COc1ccc(N=C2c3cccc(Cl)c3C(=O)c3c(Cl)cccc32)cc1O`, for which the 50% inhibitory concentration (IC50) is 0.15 µM in test [2]; 0.15 µM in the test on SF-268; above 9 µM in test [3]; 0.31 µM in test [9]; 0.23 µM with P388 [10]; 0.16 µM in [4]. In addition, the IC50 in the test on L1210 [6] is 0.19 µM; on Tubulin [1], 1.11 µM; with SK-OV-3, 0.1 µM; at Tubulin [11] it was 2.6 µM; in the test with P388 [7] it was 0.3 µM; in the test with K562, 0.11 µM. The IC50 in test [8] amounted to 0.16 µM; with NCI-H460, 0.18 µM; with L1210 [12], 0.19 µM. Moreover, at Tubulin (Sus scrofa), the outcome was inactive. In test [5], the EC50 turned out to be 0.121 µM.
Molecule `O=C1c2ccccc2C(=Nc2ccc3c(c2)OCO3)c2ccccc21` yielded an IC50 in the test with K562 of 2.67 µM.
In turn, `COc1ccc(N=C2c3cccc(Cl)c3C(=O)c3c(Cl)cccc32)cc1` came in with an IC50 in the test on K562 of 0.52 µM.
Turning to `CC[C@]1(O)C[C@@H]2CN(CCc3c([nH]c4ccccc34)[C@@](C(=O)OC)(c3cc4c(cc3OC)N(C)[C@H]3[C@@](O)(C(N)=O)[C@H](O)[C@]5(CC)C=CCN6CC[C@]43[C@@H]65)C2)C1` [VINDESINE], the results for the IC50 (in [9]; in the test with L1210 [6]; in test [8]) were 0.001 µM, above 5 µM and 0.26 µM, respectively.
For `COc1cccc(NN=C2c3ccccc3C(=O)c3ccccc32)c1`, the half-inhibitory concentration (IC50) on Tubulin [1] is above 10 µM; in the test on K562, 9 µM.
Regarding `COc1cc(N=C2c3ccccc3C(=O)c3ccccc32)cc(OC)c1`, the IC50 against Tubulin [1] is 1.6 µM; in the test with K562 it was 0.73 µM.
Take `CC[C@]1(O)C[C@H]2CN(CCc3c([nH]c4ccccc34)[C@@](C(=O)OC)(c3cc4c(cc3OC)N(C=O)[C@H]3[C@@](O)(C(=O)OC)[C@H](OC(C)=O)[C@]5(CC)C=CCN6CC[C@]43[C@@H]65)C2)C1` [VINCRISTINE]: the concentration for a half-maximal effect (EC50) in [5] amounted to 0.0024 µM.
As to `COC(=O)Nc1nc2cc(C(=O)c3cccs3)ccc2[nH]1` [NOCODAZOLE], the IC50 in [2] was 0.14 µM; in [3], above 10 µM; in [9] it was 0.04 µM; in test [4] it was 0.11 µM; in [8], 0.07 µM. Further, the EC50 in test [5] amounted to 0.091 µM.
With `COc1ccc(N=C2c3ccccc3C(=O)c3ccccc32)cc1O`, the IC50 was 0.22 µM in [2]; 0.34 µM in the test with SF-268; above 9 µM in test [3]; 0.18 µM in [9]; 0.23 µM in the test on P388 [10]; 0.17 µM in test [4]. In addition, the IC50 with L1210 [6] stood at 0.22 µM; against Tubulin [1], 0.44 µM; in the test with SK-OV-3, 0.16 µM; on Tubulin [11] it was 1.1 µM; with P388 [7] it was 0.23 µM; in the test with K562, 0.13 µM. Besides, the values for the IC50 (in [8]; in the test on NCI-H460; in the test on L1210 [12]) were 0.14 µM, 0.21 µM and 0.29 µM, respectively. Moreover, on Tubulin (Sus scrofa), the result was inactive. For the same molecule, the EC50 in [5] came out at 0.359 µM.
Take `COc1ccc(NN=C2c3ccccc3C(=O)c3ccccc32)cc1`: the figures for the half-maximal inhibitory concentration (IC50) at Tubulin [1] and with K562 were above 10 µM and 8.41 µM, respectively.
Turning to `O=C1c2ccccc2C(=NNc2ccccc2)c2ccccc21`, the IC50 on Tubulin [1] is above 10 µM.

The record behind these values is ChEMBL document CHEMBL1811833, “Phenylimino-10H-anthracen-9-ones as novel antimicrotubule agents-synthesis, antiproliferative activity and inhibition of tubulin polymerization” (Bioorg Med Chem, 2011).
